# Measured values gathered from unrelated publications.
# Compare with care: the assays were run in different laboratories.
# Target: Substance-P receptor (TACR1, Homo sapiens, UniProt P25103)
SMILES,effect on,method,concentration,inhibition
COc1ccc(C(=O)NCc2cc(C(C)C)no2)cc1OC1CCN(C)CC1,ligand displacement,radioligand,10 µM,22%
C[C@H](C(=O)N[C@H]1COc2ccccc2[C@@H]1S(C)(=O)=O)c1ccc(F)cc1,cell-free assay,,10 µM,11%
CC(C)N1CCC[C@H]1CNC(=O)c1cn(C2CCCC2)c(=O)c2c1c1ccccc1n2C,ligand displacement,radioligand,10 µM,23%
c1ccc(C(NCCNC(c2ccccc2)c2ccccc2)c2ccccc2)cc1,cell-free assay,,10 µM,49%
CC(C)Cn1cnc2c(N)nc3ccccc3c21,ligand displacement,radioligand,10 µM,-8%
CN(CCN1CCC(OC(=O)Nc2ccccc2-c2ccccc2)CC1)C(=O)c1ccc(CN2CCC(C(N)=O)CC2)cc1,ligand displacement,radioligand,1 µM,-6%
O=C(Nc1cccnn1)N1CCN([C@@H]2CCOc3cc(C(F)(F)F)ccc32)CC1,ligand displacement,,20 µM,38%
CCCCCCCCCCCC(=O)OC[C@@H](COP(=O)(O)OCCNC(=O)c1ccc(Cn2c(=O)[nH]c3c(N)nc(OCCOC)nc32)cc1)OC(=O)CCCCCCCCCCC,ligand displacement,radioligand,10 µM,23%
COc1ccc(S(=O)(=O)N2CCCCC2)cc1C,ligand displacement,radioligand,10 µM,< 30%
